Legend:
[1] = biological target: T1, Toll-like receptor 7 (Homo sapiens) (UniProt Q9NYK1); assay: Agonist activity at TLR7 in human PBMC assessed as suppression of HCV replicon replication in human HuH7 luc/neo cells harboring RNA encoding bicistronic expression construct comprising wild type HCV type 1b NS3-NS5B regions exposed to conditioned media from compound treated PBMCs by luciferase reporter gene assay; type: cell-based
T1 sequence (whole entry): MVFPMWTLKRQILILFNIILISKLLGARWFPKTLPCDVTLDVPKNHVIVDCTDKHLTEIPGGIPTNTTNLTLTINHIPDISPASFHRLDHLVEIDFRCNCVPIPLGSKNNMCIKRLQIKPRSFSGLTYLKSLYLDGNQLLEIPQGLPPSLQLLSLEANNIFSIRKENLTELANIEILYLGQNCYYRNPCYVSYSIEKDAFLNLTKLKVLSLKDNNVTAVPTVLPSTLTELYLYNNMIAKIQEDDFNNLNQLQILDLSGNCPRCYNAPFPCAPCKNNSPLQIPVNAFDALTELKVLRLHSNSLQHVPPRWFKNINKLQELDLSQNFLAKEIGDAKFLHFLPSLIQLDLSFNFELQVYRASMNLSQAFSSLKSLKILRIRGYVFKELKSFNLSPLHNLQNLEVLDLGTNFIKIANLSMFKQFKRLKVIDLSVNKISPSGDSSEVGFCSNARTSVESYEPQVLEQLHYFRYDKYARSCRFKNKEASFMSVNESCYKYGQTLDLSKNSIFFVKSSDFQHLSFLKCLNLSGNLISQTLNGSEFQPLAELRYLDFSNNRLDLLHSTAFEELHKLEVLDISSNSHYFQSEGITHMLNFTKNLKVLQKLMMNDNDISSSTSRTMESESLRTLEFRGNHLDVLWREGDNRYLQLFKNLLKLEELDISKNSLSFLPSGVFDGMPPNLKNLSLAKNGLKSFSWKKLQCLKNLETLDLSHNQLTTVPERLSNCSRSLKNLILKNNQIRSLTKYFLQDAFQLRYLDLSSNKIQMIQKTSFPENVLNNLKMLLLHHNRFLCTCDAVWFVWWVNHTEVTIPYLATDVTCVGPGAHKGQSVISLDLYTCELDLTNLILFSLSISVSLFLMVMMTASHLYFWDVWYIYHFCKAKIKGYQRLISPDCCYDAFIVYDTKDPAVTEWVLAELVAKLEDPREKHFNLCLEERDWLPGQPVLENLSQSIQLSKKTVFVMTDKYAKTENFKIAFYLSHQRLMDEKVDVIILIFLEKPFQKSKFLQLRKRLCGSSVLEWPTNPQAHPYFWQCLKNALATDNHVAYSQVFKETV
Procedure, shortened: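 PBMCs from buffy coats of at least two donors (Ficoll), in RPMI with 10% human AB serum, 2 x 10^5 cells/well, incubated overnight with compound. Supernatant transferred onto Huh7-luc/neo replicon cells plated the day before (2.2 x 10^3/well). Luciferase read after 24 h. EC50 is the concentration applied to PBMCs giving 50% luciferase reduction. Recombinant IFN-α2a standard.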

[2] = Cytotoxic activity against HEK293 cells assessed as reduction in cell viability incubated for 6 hrs; type: cell-based; settings: human
Procedure, shortened: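 HEK293 cells transfected with the CMV-TLR7 construct alone, treated with a compound dilution series for 6 h at 37°C, 5% CO₂. Viability read by ATP luminescence. Reported as CC50.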

[3] = biological target: Cytochrome P450 2C9 (Homo sapiens, UniProt P11712); assay: Inhibition of CYP2C9 (unknown origin); type: ADME
Cytochrome P450 2C9, sequence (P11712 whole entry): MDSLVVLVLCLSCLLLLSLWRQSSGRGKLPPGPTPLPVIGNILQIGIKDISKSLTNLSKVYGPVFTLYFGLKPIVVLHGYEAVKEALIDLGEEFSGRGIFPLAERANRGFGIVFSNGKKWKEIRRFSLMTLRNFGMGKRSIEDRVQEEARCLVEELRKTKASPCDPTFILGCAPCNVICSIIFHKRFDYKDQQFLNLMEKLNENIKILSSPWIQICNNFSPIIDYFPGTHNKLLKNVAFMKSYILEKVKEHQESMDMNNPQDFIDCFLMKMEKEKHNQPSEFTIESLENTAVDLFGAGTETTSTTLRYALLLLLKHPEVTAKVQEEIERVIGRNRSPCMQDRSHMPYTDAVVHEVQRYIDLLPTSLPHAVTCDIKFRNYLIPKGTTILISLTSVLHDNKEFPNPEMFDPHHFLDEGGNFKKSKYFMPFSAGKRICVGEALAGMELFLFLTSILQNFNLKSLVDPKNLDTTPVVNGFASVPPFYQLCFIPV

[4] = biological target: Cytochrome P450 2C19 (Homo sapiens, UniProt P33261); assay: Inhibition of CYP2C19 (unknown origin); type: ADME
Cytochrome P450 2C19, sequence (P33261 whole entry): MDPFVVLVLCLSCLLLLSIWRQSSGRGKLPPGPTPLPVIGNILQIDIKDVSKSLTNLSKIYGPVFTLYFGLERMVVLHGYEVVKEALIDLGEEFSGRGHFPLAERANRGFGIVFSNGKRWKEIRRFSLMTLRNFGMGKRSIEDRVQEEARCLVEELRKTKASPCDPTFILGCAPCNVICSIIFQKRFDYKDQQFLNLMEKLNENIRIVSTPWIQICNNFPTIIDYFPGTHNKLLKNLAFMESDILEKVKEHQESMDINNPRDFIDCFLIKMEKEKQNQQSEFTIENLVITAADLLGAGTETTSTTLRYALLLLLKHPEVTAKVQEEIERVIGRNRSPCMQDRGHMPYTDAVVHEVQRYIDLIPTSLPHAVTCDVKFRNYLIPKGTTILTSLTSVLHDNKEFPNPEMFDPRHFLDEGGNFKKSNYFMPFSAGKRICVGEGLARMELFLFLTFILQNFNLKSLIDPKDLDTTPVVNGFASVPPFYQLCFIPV

[5] = Metabolic stability in human liver microsomes assessed as drug metabolism after 15 mins at 1 uM; type: ADME, microsome; settings: read-out: Drug metabolism
Procedure, shortened: (§1)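 Compound at 1µM incubated with liver microsomes of the stated species. Percent of compound metabolized after 15 min.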

[6] = biological target: T2, Toll-like receptor 8 (Homo sapiens, UniProt Q9NR97); assay: Agonist activity at human TLR8 expressed in HEK293 cells assessed as induction of receptor activation incubated for 6 hrs by NF-kappaB-luciferase reporter gene assay; type: cell-based; settings: hek293, 6 h
T2 sequence (Q9NR97 whole entry): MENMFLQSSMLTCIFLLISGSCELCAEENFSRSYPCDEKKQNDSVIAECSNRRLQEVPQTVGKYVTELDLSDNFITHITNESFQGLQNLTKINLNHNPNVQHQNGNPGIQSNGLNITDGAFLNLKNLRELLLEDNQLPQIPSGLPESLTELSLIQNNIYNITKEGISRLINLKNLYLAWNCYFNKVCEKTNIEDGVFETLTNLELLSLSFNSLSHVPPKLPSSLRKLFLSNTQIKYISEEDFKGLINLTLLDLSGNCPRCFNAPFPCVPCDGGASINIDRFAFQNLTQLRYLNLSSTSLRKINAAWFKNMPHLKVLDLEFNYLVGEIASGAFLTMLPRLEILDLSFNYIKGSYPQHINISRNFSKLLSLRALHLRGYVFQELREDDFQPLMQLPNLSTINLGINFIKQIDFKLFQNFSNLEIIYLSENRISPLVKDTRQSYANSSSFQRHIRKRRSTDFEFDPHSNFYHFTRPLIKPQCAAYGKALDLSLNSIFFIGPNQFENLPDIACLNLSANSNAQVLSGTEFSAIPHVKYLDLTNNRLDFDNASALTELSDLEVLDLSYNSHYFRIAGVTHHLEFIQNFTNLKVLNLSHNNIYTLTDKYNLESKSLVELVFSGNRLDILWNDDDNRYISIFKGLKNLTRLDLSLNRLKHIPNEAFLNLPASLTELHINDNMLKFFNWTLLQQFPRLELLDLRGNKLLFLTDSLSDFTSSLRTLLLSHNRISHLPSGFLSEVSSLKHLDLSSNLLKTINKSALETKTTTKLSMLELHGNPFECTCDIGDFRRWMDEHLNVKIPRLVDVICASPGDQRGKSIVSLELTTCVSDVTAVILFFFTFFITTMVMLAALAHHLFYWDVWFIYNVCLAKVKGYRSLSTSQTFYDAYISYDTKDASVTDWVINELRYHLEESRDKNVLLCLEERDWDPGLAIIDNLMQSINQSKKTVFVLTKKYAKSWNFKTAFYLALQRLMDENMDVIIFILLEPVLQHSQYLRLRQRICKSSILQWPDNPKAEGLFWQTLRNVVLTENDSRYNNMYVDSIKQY
Procedure, shortened: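 HEK293 cells transiently transfected overnight at 37°C with CMV-TLR8 plasmid (wild type or dLRR2 mutant) plus NFκB-luc reporter, then exposed to compound for 6 h at 37°C, 5% CO₂. Luciferase read-out. Quadruplicate dose-response. LEC is the concentration giving an effect at least two-fold above the assay SD, averaged over two or more independent experiments.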

[7] = biological target: T1, Toll-like receptor 7 (Homo sapiens); assay: Agonist activity at human TLR7 expressed in HEK293 cells assessed as induction of receptor activation incubated for 6 hrs by NF-kappaB-luciferase reporter gene assay; type: cell-based
Procedure, shortened: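 HEK293 cells transiently transfected overnight with CMV-TLR7 (wild type or dLRR2 mutant) plus NFκB-luc plasmids. Seeded at 1.67 x 10^5 cells/mL onto compound in 4% DMSO (stock), 6 h at 37°C, 5% CO2, luciferase readout. Quadruplicate dose-response. LEC is the concentration giving an effect at least two-fold above assay SD. Values averaged over independent experiments where repeated.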

[8] = Metabolic stability in mouse liver microsomes assessed as drug metabolism after 15 mins at 1 uM; type: ADME, microsome; settings: read-out: Drug metabolism; procedure, shortened: as §1

Row | Compound | MEC [1] [µM] | CC50 at 6 h [2] [µM] | IC50 [3] [µM] | IC50 [4] [µM] | metabolised at 0.25 h, 1 µM [5] [%] | MEC [6] [µM] | MEC [7] [µM] | metabolised at 0.25 h, 1 µM [8] [%]
1 | CCCCNc1nc(N)nc2cccc(C(=O)N[C@@H](C)c3ccccc3)c12 | 0.14 | > 25 | > 10 | > 10 | 31 | > 25 | 0.09 | 68
2 | CCCCNc1nc(N)nc2cccc(C(=O)NCc3ccccc3)c12 | 0.03 | > 25 | > 10 | > 10 | 28 | 1.6 | 0.06 | 92
3 | CCCCNc1nc(N)nc2cccc(C(=O)NC(C)C)c12 | 0.56 | > 25 | > 10 | > 10 | 14 | 15.55 | 2.05 | 45
4 | CCCCNc1nc(N)nc2cccc(C(=O)N(C)Cc3ccccc3)c12 | 0.27 | > 25 | > 10 | > 10 | 98 | > 25 | 0.53 | 99
5 | CCCCNc1nc(N)nc2cccc(C(=O)N[C@H](C)c3ccccc3)c12 | > 25 | > 25 | > 10 | > 10 | 32 | > 25 | 2.29 | 75
6 | CCCCNc1nc(N)nc2ccccc12 |  | 18 to 25 |  |  | 90 | 0.07 | 0.17 | 
7 | CCCCNc1nc(N)nc2cccc(OCc3ccccn3)c12 | 0.043 | > 25 | > 10 | > 10 | 60 | 18.5 | 0.49 | 99
